Test [1] addresses T1, 17-beta-hydroxysteroid dehydrogenase type 3 (Rattus norvegicus) (UniProt O54939).
T1 sequence (whole entry): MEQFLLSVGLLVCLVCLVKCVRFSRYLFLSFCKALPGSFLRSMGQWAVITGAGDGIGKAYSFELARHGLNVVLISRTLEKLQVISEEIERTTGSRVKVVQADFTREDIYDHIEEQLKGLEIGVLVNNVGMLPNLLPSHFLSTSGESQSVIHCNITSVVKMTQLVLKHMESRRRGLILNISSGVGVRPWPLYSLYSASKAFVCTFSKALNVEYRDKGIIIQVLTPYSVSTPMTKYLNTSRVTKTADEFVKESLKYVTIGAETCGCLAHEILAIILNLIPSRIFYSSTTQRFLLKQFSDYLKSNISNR
Description: Inhibition of 17beta-HSD3 in rat testes microsomes using [14C]-4-androstene-3,17-dione as substrate measured based on 18% of initial enzyme transformation at 0.01 uM after 2 hrs. The note with it: Testis. In a few lines:
(§1)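 Rat testis microsomes: homogenate in phosphate/sucrose/EDTA buffer pH 7.5 with protease inhibitors, spun 12,500g, then pellet from 100,000g, at 4 °C. Reaction 2 h at 37 °C in 50 mM sodium phosphate pH 7.4, 20% glycerol, 1 mM EDTA, with NADPH and [14C]-Δ4-dione (50 nM). Inhibitor in DMSO. [14C]-T and substrate identified against reference steroids and quantified. Percent transformation and percent inhibition calculated.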

In test [2] the target is T1, 17-beta-hydroxysteroid dehydrogenase type 3 (Rattus norvegicus). The experiment in a line: Ratio of delta4-dione IC50 to compound IC50 for 17beta-HSD3 in rat testes microsomes. The note with it: Testis.
Test [3] deals with LAPC4. The experiment in a line: Androgenic activity in human LAPC4 cells expressing androgen receptor assessed as induction of cell proliferation at 0.1 uM after 3 days by MTS assay relative to control. The class given is functional. In a few lines: (§2)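 LAPC-4 (AR+) cells in RPMI-1640 with 5% dextran-coated charcoal-treated FBS to remove hormones. Triplicate cultures of 10,000 cells preincubated 24 h at 37 °C, 5% CO2. Compounds from 10^-2 M DMSO stock, diluted in medium, added for 3 days (final DMSO 0.05%; vehicle controls). Growth read by MTS. Androgenicity = % proliferation minus basal set at 100%.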
In general terms: Formazan colour is commonly taken as a measure of viable cells.

Test [4] concerns LAPC4. Description: Androgenic activity in human LAPC4 cells expressing androgen receptor assessed as induction of cell proliferation at 1 uM after 3 days by MTS assay relative to control. The class given is functional. In a few lines:
as §2

In test [5] the target is T2, 17-beta-hydroxysteroid dehydrogenase type 3 (Rattus norvegicus, UniProt O54939).
T2 sequence (O54939 whole entry): T1 sequence (whole entry)
Description: Inhibition of 17beta-HSD3 in rat testes microsomes using [14C]-4-androstene-3,17-dione as substrate after 2 hrs. More on the design: species or system Testis. In a few lines: as §1

Test [6] has as its target T3, 17-beta-hydroxysteroid dehydrogenase type 3 (Homo sapiens) (UniProt P37058).
T3 sequence (whole entry): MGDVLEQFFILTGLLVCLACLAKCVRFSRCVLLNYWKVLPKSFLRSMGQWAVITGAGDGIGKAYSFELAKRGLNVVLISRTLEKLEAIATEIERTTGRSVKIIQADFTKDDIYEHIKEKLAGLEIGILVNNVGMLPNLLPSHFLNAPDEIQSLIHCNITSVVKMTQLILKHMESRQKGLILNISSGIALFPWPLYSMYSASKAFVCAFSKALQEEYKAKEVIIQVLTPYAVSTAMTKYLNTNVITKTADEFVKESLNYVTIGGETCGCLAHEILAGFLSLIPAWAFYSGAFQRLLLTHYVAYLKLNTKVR
The experiment in a line: Inhibition of 17beta-HSD3 (unknown origin) expressed in human LNCaP cells using [14C]-4-androstene-3,17-dione as substrate at 1 uM after 3 hrs. The class given is cell-based. The method in brief: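 LNCaP cells stably transfected with 17β-HSD3, kept under hygromycin, which was omitted during assay. 15,000 cells/well grown 3 days in protocol medium, then given 15 nM [14C]-4-androstene-3,17-dione plus inhibitor in DMSO (final 0.05%) for 3 h. Steroids extracted from medium, separated by TLC and quantified. Percent inhibition of T formation calculated.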

Test [7] addresses T1, 17-beta-hydroxysteroid dehydrogenase type 3 (Rattus norvegicus). The experiment in a line: Inhibition of 17beta-HSD3 in rat testes microsomes using [14C]-4-androstene-3,17-dione as substrate measured based on 18% of initial enzyme transformation at 1 uM after 2 hrs. The note with it: Testis. In a few lines:
as §1

For test [8] the target is unchanged. The experiment in a line: Inhibition of 17beta-HSD3 in rat testes microsomes using [14C]-4-androstene-3,17-dione as substrate measured based on 18% of initial enzyme transformation at 0.1 uM after 2 hrs. The note with it: Testis. The method in brief:
as §1

For test [9] the target is unchanged. Description: Inhibition of 17beta-HSD3 in rat testes microsomes using [14C]-4-androstene-3,17-dione as substrate measured based on 33% of initial enzyme transformation at 1 uM after 2 hrs. The note with it: Testis. The method in brief:
as §1

Test [10] has the same target. The experiment in a line: Inhibition of 17beta-HSD3 in rat testes microsomes using [14C]-4-androstene-3,17-dione as substrate measured based on 4% of initial enzyme transformation at 1 uM after 2 hrs. The note with it: Testis. The method in brief:
as §1

Test [11] has the same target. Description: Inhibition of 17beta-HSD3 in rat testes microsomes using [14C]-4-androstene-3,17-dione as substrate measured based on 33% of initial enzyme transformation at 0.1 uM after 2 hrs. The note with it: Testis. In a few lines: as §1
The target is the same in test [12]. Description: Inhibition of 17beta-HSD3 in rat testes microsomes using [14C]-4-androstene-3,17-dione as substrate measured based on 33% of initial enzyme transformation at 10 uM after 2 hrs. The note with it: Testis. The method in brief:
as §1

The target of test [13] is T3, 17-beta-hydroxysteroid dehydrogenase type 3 (Homo sapiens). The note with it: LNCaP, 0.5 uM.
Test [14] concerns the target T1, 17-beta-hydroxysteroid dehydrogenase type 3 (Rattus norvegicus). Description: Inhibition of 17beta-HSD3 in rat testes microsomes using [14C]-4-androstene-3,17-dione as substrate measured based on 4% of initial enzyme transformation at 10 uM after 2 hrs. The note with it: Testis. In a few lines:
as §1

Regarding `C[C@]12CC[C@@]3(C[C@@H]1CC[C@@H]1[C@@H]2CC[C@]2(C)C(=O)CC[C@@H]12)CN(S(=O)(=O)c1ccc(C(F)(F)F)cc1)CC(=O)O3`, the inhibition in test [1] is 32.9%; in [6] it was 10%; in test [7], 85.1%; in test [8] it was 48.6%. The Ratio IC50 in test [2] amounted to 6. Moreover, the Activity in the test on LAPC4 [3] and in the test with LAPC4 [4] was 0% throughout. In addition, the midpoint of inhibition in test [5], the IC50, lay at 28 nM.

On to `C[C@@H]1CN(S(=O)(=O)c2ccccc2C(F)(F)F)[C@@H](C)CN1C[C@@]1(O)CC[C@@]2(C)[C@@H](CC[C@@H]3[C@@H]2CC[C@]2(C)C(=O)CC[C@@H]32)C1`, for which the inhibition came to 94.4% in [9]; 96.4% in test [10]; 89.4% in [11]; 94% in test [12]; 32.4% in test [1]; 100% in [13]. The inhibition in [14] is 97.1%; in test [8], 43.7%. Further, the Activity in the test on LAPC4 [3] and with LAPC4 [4] was 0% throughout. In test [5], this compound returned an IC50 of 13 nM.

What is called inhibition is the drop in the measured response relative to a control, in per cent. The term IC50 denotes the concentration needed to halve the response being measured. The low end stands for greater potency, the high end for weaker potency.

The values above are taken from ChEMBL document CHEMBL3603811, “Design, chemical synthesis and biological evaluation of 3-spiromorpholinone/3-spirocarbamate androsterone derivatives as inhibitors of 17β-hydroxysteroid dehydrogenase type 3” (Bioorg Med Chem, 2015).
